Data: ChEMBL document CHEMBL1152513, “Synthesis and characterizations of novel quinoline derivatives having mixed ligand activities at the kappa and mu receptors: Potential therapeutic efficacy against morphine dependence” (Bioorg Med Chem, 2009)
The source made the active and inactive calls. No cut-off for these calls is given here.

Experiments:
[1] = target: Mu-type opioid receptor (Rattus norvegicus) (UniProt P33535); assay: Displacement of [3H]DAMGO from mu opioid receptor in rat brain measured total binding per mg of protein at 5 uM; type: tissue-based
Chain of Mu-type opioid receptor (Rattus norvegicus) (P33535 whole entry): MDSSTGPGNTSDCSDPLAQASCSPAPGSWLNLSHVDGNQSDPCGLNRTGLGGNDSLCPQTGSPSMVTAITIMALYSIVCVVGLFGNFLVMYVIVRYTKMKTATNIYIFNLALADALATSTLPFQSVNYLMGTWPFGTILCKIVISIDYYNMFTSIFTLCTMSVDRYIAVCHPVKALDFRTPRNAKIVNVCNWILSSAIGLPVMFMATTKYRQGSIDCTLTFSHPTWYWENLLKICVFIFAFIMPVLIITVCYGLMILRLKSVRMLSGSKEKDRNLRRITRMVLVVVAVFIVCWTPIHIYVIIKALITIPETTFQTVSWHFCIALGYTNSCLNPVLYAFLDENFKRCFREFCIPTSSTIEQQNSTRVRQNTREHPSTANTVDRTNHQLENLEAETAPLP

[2] = target: Kappa-type opioid receptor (Homo sapiens) (UniProt P41145); assay: Displacement of [3H]dynorphin from human kappa opioid receptor expressed in C6 giloma cells measured total binding per mg of protein at 5 uM; type: cell-based
Chain of Kappa-type opioid receptor (Homo sapiens) (P41145 whole entry): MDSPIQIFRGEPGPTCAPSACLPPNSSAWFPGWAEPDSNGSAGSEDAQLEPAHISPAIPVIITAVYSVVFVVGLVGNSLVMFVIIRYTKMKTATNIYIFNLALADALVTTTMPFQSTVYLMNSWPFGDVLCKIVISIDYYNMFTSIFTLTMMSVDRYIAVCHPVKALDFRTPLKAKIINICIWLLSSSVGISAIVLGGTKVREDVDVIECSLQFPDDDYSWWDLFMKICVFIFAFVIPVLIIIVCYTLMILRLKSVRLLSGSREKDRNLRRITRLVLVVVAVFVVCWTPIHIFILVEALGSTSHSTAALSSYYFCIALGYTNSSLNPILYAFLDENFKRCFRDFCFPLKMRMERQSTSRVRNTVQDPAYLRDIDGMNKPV
In short: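 Membranes from C6 glioma cells stably transfected with human KOR (G418 selected), harvested in PBS, homogenized in 50 mM Tris–HCl pH 7.4 and spun at 30,000g. Nonspecific binding defined with 10 µM U50488H. Read by filtration and counting.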

[3] = species on record: Rattus norvegicus; assay: Induction of ERK phosphorylation in rat primary astrocyte at 40 uM after 10 mins
In short: (§1)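 Primary astrocytes from neocortex of newborn rat pups (<24 h), grown 10 days, then serum-starved 48 h. Treated 10 min at 40 µM; antagonists added 1 h before stimulation. pERK1/2 measured by western blot, 40 µg protein/lane, 10% SDS-PAGE, anti-p-ERK at 1:1000. Mean ± SEM of at least 3 blots, compared with untreated control.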

[4] = system: Mus musculus; assay: Inhibition of naloxone-induced stereotype jumping in morphine treated mouse at 20 mg/kg, iv for 6 days; type: functional, organism-based; parameters: dose 20 mg/kg
[5] = system: Mus musculus; assay: Inhibition of naloxone-induced weight loss in mouse at 20 mg/kg, iv for 6 days; type: functional, organism-based; parameters: dose 20 mg/kg
[6] = species on record: Rattus norvegicus; assay: Induction of ERK phosphorylation in rat primary astrocyte at 40 uM after 10 mins in presence of naloxone; in short: as §1

Cc1cc(NCC(=O)Nc2ccccc2Cl)c2ccccc2n1
Activity [1]: 52%
Activity [2]: 52%
Activity [3]: Active
Activity [4]: Active

Cc1cc(NC(=O)C(Cl)Cl)c2ccccc2n1
Activity [1]: 106%
Activity [2]: 77%
Activity [3]: Active

O=C(CCCl)Nc1ccccc1
Activity [1]: 61%
Activity [2]: 59%
Activity [3]: Active
Activity [5]: Active

Cc1ccc(C(=O)Nc2cc(C)nc3ccccc23)cc1
Activity [1]: 62%
Activity [2]: 58%
Activity [3]: Active
Activity [4]: Active
Activity [5]: Active

Cc1ccc(NC(=O)CNc2cc(C)nc3ccccc23)cc1
Activity [1]: 47%
Activity [2]: 90%
Activity [3]: Active
Activity [4]: Active

Cc1cc(N(CC(=O)NC2CCCCC2)CC(=O)NC2CCCCC2)c2ccccc2n1
Activity [1]: 53%
Activity [2]: 114%
Activity [3]: Active

Cc1cc(N)c2ccccc2n1
Activity [1]: 95%
Activity [2]: 71%
Activity [3]: Active

COc1ccc(NC(=O)CNc2cc(C)nc3ccccc23)cc1
Activity [1]: 27%
Activity [2]: 44%
Activity [3]: Active

Cc1cc(NCC(=O)Nc2cc(Cl)ccc2Cl)c2ccccc2n1
Activity [1]: 66%
Activity [2]: 74%
Activity [3]: Active

C[C@@H](NC(=O)[C@@H](N)Cc1ccc(O)cc1)C(=O)NCC(=O)N(C)[C@@H](Cc1ccccc1)C(=O)NCCO
Activity [1]: 76%

Cc1cc(NCC(=O)Nc2ccccc2)c2ccccc2n1
Activity [1]: 30%
Activity [2]: 38%
Activity [3]: Active
Activity [6]: inactive
Activity [4]: Active

Cc1ccc(NC(=O)CCNc2cc(C)nc3ccccc23)cc1
Activity [1]: 23%
Activity [2]: 56%
Activity [3]: Active
